Laboratory results from ChEMBL document CHEMBL1142101, “Cytotoxic diterpenoids from the bark of Pseudolarix kaempferi and their structure-activity relationships” (J Nat Prod, 2007).

Tests used:
[1] = Cytotoxicity against human BGC823 cells after 48 hrs by MTT assay; type: cell-based, BGC-823; conditions: for Activity: human, bgc-823, 48 h; for IC50: Homo sapiens, BGC-823, 48 h
Procedure, shortened: (§1)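 Cells seeded in 96-well plates and exposed to serial dilutions of test compound spanning 10-2 to 102 µM. Incubated 48 h at 37 °C in humidified air with 5% CO2. Growth inhibition read by MTT. IC50 taken as the concentration (µM) giving 50% inhibition of cell growth.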

[2] = Cytotoxicity against human Bel7402 cells after 48 hrs by MTT assay; type: cell-based, Bel-7402; conditions: for Activity: human, bel-7402, 48 h; procedure, shortened: as §1
HL-60 = assay: Cytotoxicity against human HL60 cells after 48 hrs by MTT assay; type: cell-based; conditions: for Activity: human, hl-60, 48 h; for IC50: Homo sapiens, HL-60, 48 h; procedure, shortened: as §1
[3] = Homo sapiens, Bel-7402, 48 h, read-out: IC50

SMILES | Activity [1] | Activity [2] | Activity (HL-60) | IC50 ([2]; bel-7402) | IC50 [1] | IC50 [2, 3] | IC50 (HL-60)
COC(=O)C1=CC[C@@]23CC[C@@H]([C@@](C)(/C=C/C=C(\C)C(=O)OCC(O)CO)OC2=O)[C@@]3(O)CC1 (stereo partly drawn) | Not Active | Not Active | Not Active | – | – | – | –
COC(=O)C1=CC[C@@]23CC[C@@H]([C@@](C)(/C=C/C=C(\C)C(=O)O)OC2=O)[C@@]3(O)CC1 [PSEUDOLARIC ACID C] | Not Active | – | Not Active | Not Active | – | – | –
CC(=O)O[C@]12CCC(C)=CC[C@]13CC[C@H]2[C@@](C)(/C=C/C=C(\C)C(=O)O)OC3=O [PSEUDOLARIC ACID A] | – | – | – | – | > 100 µM | > 100 µM | 1.51 µM
O=c1[nH]cc(F)c(=O)[nH]1 [FLUOROURACIL] | – | – | – | – | 31.2 µM | 23.2 µM | 0.16 µM
CC(=O)O[C@]12CC=C(C)[C@H](O)C[C@]13CC[C@H]2[C@@](C)(/C=C/C=C(\C)C(=O)O)OC3=O [PSEUDOLARIC ACID G] | – | – | – | – | > 100 µM | > 100 µM | 11 µM
CC(=O)O[C@]12CC=C(C)C(=O)C[C@]13CC[C@H]2[C@@](C)(/C=C/C=C(\C)C(=O)O)OC3=O [PSEUDOLARIC ACID F] | Not Active | – | – | – | – | > 100 µM | 55.4 µM
CC1=CC[C@@]23CC[C@@H]([C@@](C)(/C=C/C=C(\C)C(=O)O[C@@H]4O[C@H](CO)[C@@H](O)[C@H](O)[C@H]4O)OC2=O)[C@@]3(O)CC1 | Not Active | – | Not Active | Not Active | – | – | –
CC1=CC[C@@]23CC[C@@H]([C@@](C)(/C=C/C=C(\C)C(=O)OCC(O)CO)OC2=O)[C@@]3(O)CC1 (stereo partly drawn) | Not Active | Not Active | Not Active | – | – | – | –
COC(=O)C1=CC[C@@]23CC[C@@H]([C@@](C)(/C=C/C=C(\C)C(=O)O)OC2=O)[C@@]3(OC(C)=O)CC1 [PSEUDOLARIC ACID B] | – | – | – | – | > 100 µM | > 100 µM | 0.59 µM
CC(=O)O[C@]12CCC(C(=O)O)=CC[C@]13CC[C@H]2[C@@](C)(/C=C/C=C(\C)C(=O)O)OC3=O [PSEUDOLARIC ACID C2] | – | Not Active | Not Active | – | > 100 µM | – | –
CC1=CC[C@@]23CC[C@@H]([C@@](C)(/C=C/C=C(\C)C(=O)O)OC2=O)[C@@]3(O)CC1 [DEACETYLPSEUDOLARIC ACID A] | Not Active | Not Active | Not Active | – | – | – | –
